T cell HTS: modulators of CD8 T cell-vesicle binding, primary screen, mouse 2C CD8+ T cells, flow cytometry; 2C CD8+ T cell-vesicle binding; stronger effect = lower value; response (vesicle binding), % at 7 µM; 330,000 tested, 0.068% active;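 active = response, share of CD8 T cells binding vesicles, and their 90th percentile fluorescence all below set limits, cut at about 80% in these data, passing the limit was not always enough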;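 also: values below 100% mean blocked vesicle binding to the CD8+ T cells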
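Assay system – 2C mouse CD8+ T cells · Also added – QL9-loaded Drosophila micro-vesicles · Timing – Cell–vesicle co-incubation 1.5 h at 37 °C, staining 20 min on ice · Signal – flow cytometry of vesicle-bound cells · Measure – percent CD8+ FL2 mean versus row control · Controls – Peptide-free naked vesicles (low) and QL9 vesicles with 0.7% DMSO vehicle (high)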
Arrestin-AP2 inh: inhibitors of beta-arrestin/AP2 binding, primary screen, biochemical, GPCR trafficking, flow cytometry | FITC-arrestin peptide / GST-AP2 beads; AP2 beta2 appendage carries R879A mutation | inhibition, % at 10 µM | 340,000 tested, 0.31% active | beta-arrestin 1 C-terminal peptide binding to AP2 beta2-adaptin appendage (human);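 active = inhibition above a set limit, near 3 SD of compounds lacking own fluorescence, cut at about 54% in these data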;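 also: plate controls were DMSO wells for no effect and 5 µM unlabelled arrestin peptide for full effect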
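Material – GST-tagged AP2 beta2-adaptin appendage (R879A) on 4 µm glutathione beads · Probe or stimulus – fluorescein-tagged arrestin peptide at 50 nM final · Timing – 12 min plus 1 h, RT · Detection – bead flow cytometry, FITC channel · Read-out basis – inhibition as reduced fluorescein signal on beads, percent · Medium – PBS plus Tween 20 (0.05%) and BSA (0.1%)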
LANA-H2B inh: blockers of LANA interaction with H2A/H2B – biochemical, FP readout, HTS, primary screen; Protein LANA1 (Human herpesvirus 8 type P (isolate GK18)), Q9QR71; cell-free LANA-H2A/H2B peptide, fluorescence polarization; inhibition, % (concentration not given with the values); 320,000 tested, 0.6% active; AID 2629, 2010; in the data active = inhibition mostly above about 10%, no sharp cut-off; inactive = mostly below about 6.7%
Pemphigus Ab inh: inhibitors of pemphigus antibody binding to DSG3, primary screen, biochemical, bead-based, flow cytometry, scFv-GFP; Desmoglein-3 (Homo sapiens), P32926; binding (percent of control), % at 10 µM; DSG3-coupled beads, scFv-anti-DSG3-GFP binding; stronger effect = lower value; 310,000 tested, 0.48% active;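 active = binding more than 3 SD below its plate's average and above zero; inconclusive = below that plate limit but binding exactly zero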;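 also: hits lower antibody fragment binding to DSG3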
JMJD2C inh: inhibitors of GASC-1 histone demethylase, primary screen, biochemical, fluorescence, DELFIA europium; AID 2099, 2009; Lysine-specific demethylase 4C (Homo sapiens), Q9H3R0; inhibition, % at 2.35 µM; GST-JMJD2C(1-420) H3K9me3 demethylation; 330,000 tested, 0.069% active;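 active = more than half of a compound's replicate wells show inhibition beyond 50%, single wells judged on their own value; inconclusive = some, but no more than half, of replicates pass 50% inhibition; inactive = no replicate passes 50% inhibition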;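 also: signal counts dimethyl H3K9 product captured on neutravidin plate; 0% = median of DMSO wells and 100% = 0.3 times that DMSO median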
HDAC3 inh: HDAC3 deacetylase inhibitors, primary screen, biochemical, fluorescence, cell-free homogeneous; 320,000 tested, 0.15% active; recombinant HDAC3, fluorogenic peptide/trypsin coupled; inhibition, % at 8.3 µM; AID 2718, 2010; in the data active = inhibition above about 26%, passing the limit was not always enough; inconclusive = no clear call, values can overlap the other calls
Target sequence (O15379 whole entry, looked up): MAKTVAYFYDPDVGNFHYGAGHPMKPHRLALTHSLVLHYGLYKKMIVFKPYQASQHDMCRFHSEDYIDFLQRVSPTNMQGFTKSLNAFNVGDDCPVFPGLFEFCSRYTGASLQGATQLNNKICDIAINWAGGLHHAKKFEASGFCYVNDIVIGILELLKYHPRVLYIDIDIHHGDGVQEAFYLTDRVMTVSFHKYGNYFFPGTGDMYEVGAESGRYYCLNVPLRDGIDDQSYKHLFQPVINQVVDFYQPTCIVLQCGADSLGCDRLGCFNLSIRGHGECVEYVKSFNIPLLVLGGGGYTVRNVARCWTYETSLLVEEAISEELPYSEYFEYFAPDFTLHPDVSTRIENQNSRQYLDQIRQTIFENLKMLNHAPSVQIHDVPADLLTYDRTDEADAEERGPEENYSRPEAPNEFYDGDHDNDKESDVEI
* hit, by the source's call. The list is not random: actives were taken first. Their share in the collection is about 1.6%.

`O=C1c2ccccc2[C@@H]2C[C@@H](O)[C@H](Nc3cccc(Cl)n3)CCN12` gave Arrestin-AP2 inh -10.4 and Pemphigus Ab inh 100.2.
For COCC(C)n1c(C)cc(C(=O)COC(=O)c2nn(C)c(=O)c3ccccc23)c1C (stereo not drawn) the results were T cell HTS 485.8, Arrestin-AP2 inh -0.7, LANA-H2B inh 2.2, Pemphigus Ab inh 63.5*, JMJD2C inh -0.4 and HDAC3 inh 4.8.
For CS(=O)(=O)c1ccc(Cl)c(NC(=O)c2cc(S(=O)(=O)N3CCOCC3)ccc2N2CCCC2)c1 the results were T cell HTS 106.2, Arrestin-AP2 inh 20.2, Pemphigus Ab inh 97.8 and JMJD2C inh -5.6.
`c1ccc(NC2=NCCN2CCC2CCCCC2)cc1` gave T cell HTS 597.6, Arrestin-AP2 inh -13.8, LANA-H2B inh -18.9, Pemphigus Ab inh 106.8, JMJD2C inh 2.5 and HDAC3 inh -3.4.
COc1ccc(CNC(=O)CCNS(=O)(=O)c2ccc(NC(C)=O)cc2)cc1OC was read as T cell HTS 437.7, Arrestin-AP2 inh -8.1, LANA-H2B inh -1.8, JMJD2C inh 22.6 and HDAC3 inh -7.4.
Screening O=C(CCNC(=O)N1CC(=O)Nc2ccccc21)NCc1cccc(Cl)c1 returned T cell HTS 102.8, Arrestin-AP2 inh 42.7, LANA-H2B inh -5.6, Pemphigus Ab inh 99.9, JMJD2C inh -4.8 and HDAC3 inh -9.6.
Screening COc1ccc(C(=O)n2nnc3ccccc32)cc1OC returned T cell HTS 375.2, Arrestin-AP2 inh 0.3, LANA-H2B inh -1.2, JMJD2C inh 4.9 and HDAC3 inh 69.6*.
For Cc1cc2c(=O)n(C)c(SCC(=O)Nc3ccccc3C)nc2s1 the results were T cell HTS 338.2, Arrestin-AP2 inh 7.2, LANA-H2B inh -0.7, Pemphigus Ab inh 101.4, JMJD2C inh 0.2 and HDAC3 inh -3.7.
For COc1ccc(C2C(C(=O)N3CCN(C)CC3)c3cc(OC)c(OC)cc3C(=O)N2C)cc1 (stereo not drawn) the results were T cell HTS 125.2, Arrestin-AP2 inh -6.4, LANA-H2B inh active, JMJD2C inh 2.3 and HDAC3 inh 6.7.
`CC1CCCN(C(=O)CSc2nnc(-c3cccnc3)n2C2CCCCC2)C1` (stereo not drawn) gave T cell HTS 343.8, Arrestin-AP2 inh 5.5, LANA-H2B inh -5.1, Pemphigus Ab inh 61.0*, JMJD2C inh 0.5 and HDAC3 inh -2.3.
`O=C(CCN1C(=O)/C(=C\c2ccccc2)SC1=S)NNC(=O)c1cccnc1` gave T cell HTS 164.9, Arrestin-AP2 inh 18.4, LANA-H2B inh -0.4, Pemphigus Ab inh 72.0*, JMJD2C inh 5.0 and HDAC3 inh 5.4.
Screening COc1c(C(=O)Nc2ccc(Br)cn2)ccc2ccccc12 returned T cell HTS 205.0, Arrestin-AP2 inh 25.2, LANA-H2B inh 1.7, Pemphigus Ab inh 95.6, JMJD2C inh 0.7 and HDAC3 inh 0.9.
For CCC(C)[C@H](NC(=O)NCCC1=CCCCC1)C(=O)O (stereo partly drawn) the results were T cell HTS 401.9, Arrestin-AP2 inh 29.9, LANA-H2B inh 35.2*, Pemphigus Ab inh 100.1, JMJD2C inh 11.5 and HDAC3 inh -11.8.
For COc1ccc(C(=O)N/N=C/c2ccc(OC)c(CN3CCc4cc(OC)c(OC)cc4C3C)c2)cc1 (stereo not drawn) the results were T cell HTS 308.7, Arrestin-AP2 inh 3.7, LANA-H2B inh 2.1, Pemphigus Ab inh 110.5, JMJD2C inh -1.7 and HDAC3 inh 15.6.
Screening O=C(CCc1nc2ccccc2c(=O)[nH]1)OCc1ccc(-c2ccccc2)cc1 returned T cell HTS 122.0, Arrestin-AP2 inh 48.1, LANA-H2B inh 2.7, Pemphigus Ab inh 7.9*, JMJD2C inh -12.1 and HDAC3 inh 0.2.
O=C(CSc1nnc(-c2ccncc2)n1-c1ccccc1Cl)Nc1ccc(C(=O)O)cc1 was read as T cell HTS 223.1, Arrestin-AP2 inh -14.0, LANA-H2B inh 47.7*, Pemphigus Ab inh 96.8, JMJD2C inh 5.3 and HDAC3 inh -10.5.
`CCC(=O)O[C@]1(C(=O)SCF)[C@H](C)C[C@H]2[C@@H]3C[C@H](F)C4=CC(=O)C=C[C@]4(C)[C@@]3(F)[C@@H](O)C[C@@]21C` gave T cell HTS 257.6, LANA-H2B inh -2.6, JMJD2C inh -1.6 and HDAC3 inh 8.9.
CC(=O)NNC(=S)NC(=O)C(c1ccccc1)c1ccccc1 was read as T cell HTS 211.7, Arrestin-AP2 inh -19.3, LANA-H2B inh -0.7, Pemphigus Ab inh 99.8, JMJD2C inh -8.1 and HDAC3 inh 5.4.
`CCOC(=O)N1CCN(C(=O)c2ccc(Cn3c(=S)[nH]c4ccc(Br)cc4c3=O)cc2)CC1` gave T cell HTS 172.9, Arrestin-AP2 inh 2.9, LANA-H2B inh -2.8, Pemphigus Ab inh 106.3, JMJD2C inh 6.4 and HDAC3 inh -1.9.
`COc1ccc(C(=O)COC(=O)Cn2nnc3ccccc32)cc1Br` gave T cell HTS 475.5, Arrestin-AP2 inh -3.3, LANA-H2B inh -2.8, Pemphigus Ab inh 119.6, JMJD2C inh 3.0 and HDAC3 inh 13.4.
For O=C(Cn1nnc(-c2ccc(F)cc2)n1)Nc1ccc2c(c1)OCCO2 the results were T cell HTS 206.8, Arrestin-AP2 inh 33.9, LANA-H2B inh 1.1, Pemphigus Ab inh 100.1, JMJD2C inh -0.2 and HDAC3 inh inconclusive.
For CCN1C[C@@H]2[C@@H]3C(=O)N(Cc4ccccc4)C(=O)[C@@H]3[C@](Cc3ccccc3)(C1=O)N2C(=O)c1ccc(Br)cc1 the results were Arrestin-AP2 inh -0.7 and Pemphigus Ab inh 102.6.
For CC(=O)c1c(O)c(C)c(O)c2c1OC1=CC(=O)C(C(C)=O)C(=O)[C@@]12C (stereo partly drawn) the results were Arrestin-AP2 inh -1.7, Pemphigus Ab inh 94.7 and JMJD2C inh -11.7.
Screening CCOC(=O)C1=C(COC(=O)c2ccc(C)s2)NC(=O)NC1C (stereo not drawn) returned T cell HTS 236.5, Arrestin-AP2 inh 30.8, LANA-H2B inh -2.8, Pemphigus Ab inh 103.8, JMJD2C inh 6.8 and HDAC3 inh 4.6.
Screening CCCCCCN1C=CC=C/C1=C/C=C(C#N)C#N returned T cell HTS 747.1, Arrestin-AP2 inh 0.5, LANA-H2B inh 10.3*, Pemphigus Ab inh 130.9, JMJD2C inh 13.6 and HDAC3 inh 16.9.
Screening CCC(=O)c1cc2c(C)cc(=O)oc2c(C)c1O returned T cell HTS 212.2, Arrestin-AP2 inh -6.3, LANA-H2B inh -1.5, Pemphigus Ab inh 51.2*, JMJD2C inh -1.5 and HDAC3 inh 5.9.
